ChEMBL document CHEMBL5303300, “EUbOPEN Chemogenomics Library - Multiplex” (2023)
Values joined by “and” are separate entries in the source; they are usually repeats but may differ in a detail not shown here. Equal values may be shown once.

Test system: U2OS
Experiment: Multiplex assay against U2OS
Format: toxicity, cell-based
Settings: human, number of replicates 2
Summary of the method: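 Values for tubulin, mitochondrial-mass and membrane-permeability phenotypes are per cents of cells with healthy nuclei. These cells were identified by CellPathfinder machine-learning gating of live cells that had been stained at seeding with Hoechst33342, BioTracker Green Microtubule Cytoskeleton Dye, MitoTracker Red and Annexin V Alexa Fluor 680 and imaged on a CQ1 microscope at 37°C and 5% CO2 after compound addition. The gating first set Hoechst high-intensity objects apart from normal cells, then split normal cells into healthy, pyknosed or fragmented nuclei, and pyknosed cells into mitotic or apoptotic.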

[1] = 12 h, 1 µM, compound concentration 1 uM
[2] = 12 h, 10 µM, compound concentration 10 uM
[3] = 24 h, 1 µM, compound concentration 1 uM
[4] = 24 h, 10 µM, compound concentration 10 uM
[5] = 48 h, 1 µM, compound concentration 1 uM
[6] = 48 h, 10 µM, compound concentration 10 uM

With COCCNC1CCC(Nc2cc(-c3csc(NCC4(C#N)CCOCC4)n3)c(Cl)cn2)CC1 (stereo not given) the “Population Apoptotic (%)” value [1] was 45% and 87%, the “Population Fragmented Nuclei (%)” value [1] was 17% and 9% and the “Population Healthy Nuclei (%)” value [1] was 34% and 40%. The “Population Hoechst High Intensity Objects (%)” value [1] was 0%, the “Population Mitochondria Different-Phenotype (%)” value [1] was 7% and the “Population Normal (%)” value [1] was 100% and 99%. For the same compound, the “Population Pyknosed Nuclei (%)” value [1] was 48% and 49%, the “Population Tubulin-Different-Phenotype (%)” value [1] was 57% and 58% and the “Population Apoptotic (%)” value [2] was 83% and 89%. For the same compound, the “Population Fragmented Nuclei (%)” value [2] was 10%, the “Population Hoechst High Intensity Objects (%)” value [2] was 2% and 1% and the “Population Mitochondria Different-Phenotype (%)” value [2] was 40% and 66%. The “Population Mitotic Cells (%)” value [2] was 16% and 10%, the “Population Normal (%)” value [2] was 97% and 98% and the “Population Pyknosed Nuclei (%)” value [2] was 40% and 78%. For the same compound, the “Population Tubulin-Different-Phenotype (%)” value [2] was 50%, the “Population Apoptotic (%)” value [3] was 59% and 94% and the “Population Fragmented Nuclei (%)” value [3] was 13% and 9%. The “Population Healthy Nuclei (%)” value [3] was 25% and 26%, the “Population Hoechst High Intensity Objects (%)” value [3] was 0% and 3% and the “Population Membrane Permeable-Phenotype (%)” value [3] was 0% and 14%. The “Population Mitochondria Different-Phenotype (%)” value [3] was 0% and 11%, the “Population Normal (%)” value [3] was 100% and 96% and the “Population Pyknosed Nuclei (%)” value [3] was 61% and 63%. For the same compound, the “Population Tubulin-Different-Phenotype (%)” value [3] was 55%, the “Population Apoptotic (%)” value [4] was 91% and the “Population Fragmented Nuclei (%)” value [4] was 9% and 6%. For the same compound, the “Population Hoechst High Intensity Objects (%)” value [4] was 2% and 3%, the “Population Membrane Permeable-Phenotype (%)” value [4] was 0% and 20% and the “Population Mitochondria Different-Phenotype (%)” value [4] was 33% and 58%. For the same compound, the “Population Mitotic Cells (%)” value [4] was 8%, the “Population Normal (%)” value [4] was 97% and 96% and the “Population Pyknosed Nuclei (%)” value [4] was 84% and 60%. For the same compound, the “Population Tubulin-Different-Phenotype (%)” value [4] was 66% and 52%, the “Population Apoptotic (%)” value [5] was 98% and 78% and the “Population Fragmented Nuclei (%)” value [5] was 11% and 16%. For the same compound, the “Population Healthy Nuclei (%)” value [5] was 7% and 9%, the “Population Hoechst High Intensity Objects (%)” value [5] was 5% and 0% and the “Population Membrane Permeable-Phenotype (%)” value [5] was 53% and 66%. The “Population Mitochondria Different-Phenotype (%)” value [5] was 38% and 66%, the “Population Normal (%)” value [5] was 94% and 100% and the “Population Pyknosed Nuclei (%)” value [5] was 81% and 74%. The “Population Tubulin-Different-Phenotype (%)” value [5] was 69% and 100%, the “Population Apoptotic (%)” value [6] was 100% and 94% and the “Population Fragmented Nuclei (%)” value [6] was 9% and 5%. For the same compound, the “Population Healthy Nuclei (%)” value [6] was 6% and 16%, the “Population Hoechst High Intensity Objects (%)” value [6] was 2% and 3% and the “Population Membrane Permeable-Phenotype (%)” value [6] was 66% and 40%. The “Population Mitochondria Different-Phenotype (%)” value [6] was 66% and 80%, the “Population Mitotic Cells (%)” value [6] was 0% and 5% and the “Population Normal (%)” value [6] was 97% and 96%. For the same compound, the “Population Pyknosed Nuclei (%)” value [6] was 83% and 78% and the “Population Tubulin-Different-Phenotype (%)” value [6] was 66% and 72%.
For CC1=C(C)C(=O)C(C(C)(C)CC(=O)N(CCCCSC[C@H]2O[C@@H](n3cnc4c(N)ncnc43)[C@H](O)[C@@H]2O)Cc2cccc(-c3ccc(Cl)cc3)c2)=C(C)C1=O, the “Population Apoptotic (%)” value [1] was 33% and 50%, the “Population Fragmented Nuclei (%)” value [1] was 4% and 7% and the “Population Healthy Nuclei (%)” value [1] was 85% and 72%. For the same compound, the “Population Hoechst High Intensity Objects (%)” value [1] was 0%, the “Population Membrane Permeable-Phenotype (%)” value [1] was 5% and 6% and the “Population Mitochondria Different-Phenotype (%)” value [1] was 4% and 0%. For the same compound, the “Population Mitotic Cells (%)” value [1] was 66% and 50%, the “Population Normal (%)” value [1] was 99% and 100% and the “Population Pyknosed Nuclei (%)” value [1] was 10% and 20%. For the same compound, the “Population Tubulin-Different-Phenotype (%)” value [1] was 57% and 34%, the “Population Apoptotic (%)” value [2] was 75% and 58% and the “Population Fragmented Nuclei (%)” value [2] was 8% and 4%. The “Population Healthy Nuclei (%)” value [2] was 69% and 79%, the “Population Hoechst High Intensity Objects (%)” value [2] was 0% and the “Population Membrane Permeable-Phenotype (%)” value [2] was 16% and 24%. For the same compound, the “Population Mitochondria Different-Phenotype (%)” value [2] was 40% and 33%, the “Population Mitotic Cells (%)” value [2] was 25% and 41% and the “Population Normal (%)” value [2] was 100%. The “Population Pyknosed Nuclei (%)” value [2] was 22% and 16%, the “Population Tubulin-Different-Phenotype (%)” value [2] was 96% and 86% and the “Population Apoptotic (%)” value [3] was 53% and 77%. The “Population Fragmented Nuclei (%)” value [3] was 2% and 6%, the “Population Healthy Nuclei (%)” value [3] was 89% and 77% and the “Population Hoechst High Intensity Objects (%)” value [3] was 0%. The “Population Membrane Permeable-Phenotype (%)” value [3] was 3% and 4%, the “Population Mitochondria Different-Phenotype (%)” value [3] was 4% and 6% and the “Population Mitotic Cells (%)” value [3] was 46% and 22%. The “Population Normal (%)” value [3] was 99% and 100%, the “Population Pyknosed Nuclei (%)” value [3] was 7% and 15% and the “Population Tubulin-Different-Phenotype (%)” value [3] was 66% and 42%. For the same compound, the “Population Apoptotic (%)” value [4] was 87% and 79%, the “Population Healthy Nuclei (%)” value [4] was 53% and 70% and the “Population Hoechst High Intensity Objects (%)” value [4] was 0%. The “Population Membrane Permeable-Phenotype (%)” value [4] was 50% and 23%, the “Population Mitochondria Different-Phenotype (%)” value [4] was 42% and 45% and the “Population Mitotic Cells (%)” value [4] was 12% and 20%. For the same compound, the “Population Normal (%)” value [4] was 100% and 99%, the “Population Pyknosed Nuclei (%)” value [4] was 30% and 25% and the “Population Tubulin-Different-Phenotype (%)” value [4] was 78% and 90%. The “Population Apoptotic (%)” value [5] was 100% and 39%, the “Population Fragmented Nuclei (%)” value [5] was 9% and 3% and the “Population Healthy Nuclei (%)” value [5] was 77% and 89%. The “Population Hoechst High Intensity Objects (%)” value [5] was 0%, the “Population Membrane Permeable-Phenotype (%)” value [5] was 4% and 1% and the “Population Mitochondria Different-Phenotype (%)” value [5] was 7% and 0%. The “Population Normal (%)” value [5] was 100%, the “Population Pyknosed Nuclei (%)” value [5] was 12% and 7% and the “Population Tubulin-Different-Phenotype (%)” value [5] was 56% and 79%. The “Population Apoptotic (%)” value [6] was 68% and 78%, the “Population Healthy Nuclei (%)” value [6] was 32% and 66% and the “Population Hoechst High Intensity Objects (%)” value [6] was 0%. The “Population Membrane Permeable-Phenotype (%)” value [6] was 66% and 36%, the “Population Mitochondria Different-Phenotype (%)” value [6] was 58% and 52% and the “Population Mitotic Cells (%)” value [6] was 31% and 21%. The “Population Normal (%)” value [6] was 100% and 99%, the “Population Pyknosed Nuclei (%)” value [6] was 51% and 28% and the “Population Tubulin-Different-Phenotype (%)” value [6] was 100% and 82%.
